Measured values: ChEMBL document CHEMBL3585293, “Design, antiviral and cytostatic properties of isoxazolidine-containing amonafide analogues” (Bioorg Med Chem, 2015)

How the values were obtained:
[1] = system: HeLa; experiment: Cytotoxicity against human HeLa cells assessed as reduction of cell survival after 48 hrs by MTT assay; assay type: functional, cell-based
[2] = system: K562; experiment: Cytotoxicity against human K562 cells assessed as reduction of cell survival after 48 hrs by MTT assay; assay type: functional, cell-based; conditions: K562, 48 h
[3] = system: Human alphaherpesvirus 3; experiment: Antiviral activity against thymidine kinase-deficient Varicella-zoster virus infected in HEL cells assessed as reduction of virus-induced plaque formation; assay type: functional, organism-based; conditions: Human alphaherpesvirus 3, HEL
In short: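 Plaque-reduction assay in HEL cells. TK+ VZV strains were Oka and YS; TK- strains were 07-1 and YS-R. Virus input was 100 PFU, with graded compound concentrations. Plaques were counted once formation was complete in untreated infected controls. Two independent experiments were run.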

[4] = system: Human alphaherpesvirus 1; experiment: Antiviral activity against thymidine kinase-deficient acyclovir-resistant Herpes simplex virus 1 KOS infected in HEL cells assessed as reduction of virus-induced cytopathogenicity; assay type: functional, organism-based; conditions: Human alphaherpesvirus 1, KOS
[5] = system: Human alphaherpesvirus 3; experiment: Antiviral activity against Varicella-zoster virus expressing thymidine kinase infected in HEL cells assessed as reduction of virus-induced plaque formation; assay type: functional, organism-based; conditions: Human alphaherpesvirus 3, HEL
In short: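 Plaque-reduction assay in HEL cells. TK+ VZV strains were Oka and YS; TK- strains were 07-1 and YS-R. Virus input was 100 PFU, with graded compound concentrations. Plaques were counted once formation was complete in untreated infected controls. […] Two independent experiments were run.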

[6] = system: MDCK; experiment: Cytotoxicity against MDCK cells assessed cell viability by MTS assay; assay type: cell-based, Canis lupus familiaris; conditions: dog
In short: (§1)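 Cells were exposed to a range of compound concentrations. Viability was measured by the colorimetric formazan-based MTS assay.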

[7] = system: CCRF-CEM; experiment: Cytotoxicity against human CEM cells assessed as inhibition of cell proliferation; assay type: functional, cell-based
[8] = Cytotoxicity against CRFK cells assessed cell viability by MTS assay; assay type: cell-based, Felis catus; conditions: cat; in short: as §1
[9] = system: Cytomegalovirus; experiment: Antiviral activity against Cytomegalovirus Davis infected in HEL cells assessed as reduction of virus-induced cytopathogenicity; assay type: functional, organism-based; conditions: Human betaherpesvirus 5, Davis
[10] = system: HeLa; experiment: Cytotoxicity against human HeLa cells assessed as inhibition of cell proliferation; assay type: functional, cell-based
[11] = system: Human alphaherpesvirus 1; experiment: Antiviral activity against Herpes simplex virus 1 KOS infected in HEL cells assessed as reduction of virus-induced cytopathogenicity; assay type: functional, organism-based; conditions: Human alphaherpesvirus 1, KOS
[12] = system: Human alphaherpesvirus 2; experiment: Antiviral activity against Herpes simplex virus 2 G infected in HEL cells assessed as reduction of virus-induced cytopathogenicity; assay type: functional, organism-based; conditions: Human alphaherpesvirus 2, strain G
[13] = system: Cytomegalovirus; experiment: Antiviral activity against Cytomegalovirus AD-169 infected in HEL cells assessed as reduction of virus-induced cytopathogenicity; assay type: functional, organism-based; conditions: Human betaherpesvirus 5, AD-169, HEL
[14] = Cytotoxicity against HEL cells assessed as alternation of cell morphology by microscopic analysis; assay type: cell-based; conditions: human
[15] = system: L1210; experiment: Cytotoxicity against mouse L1210 cells assessed as inhibition of cell proliferation; assay type: functional, cell-based
[16] = system: CCRF-CEM; experiment: Potency index, ratio of 5-Fluorouracil IC50 to compound IC50 for human CEM cells; assay type: functional
[17] = Cytotoxicity against African green monkey Vero cells assessed as alternation of cell morphology by microscopic analysis; assay type: cell-based; conditions: chlorocebus sabaeus
In short: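 Vero cells were exposed to graded compound concentrations. MCC is the lowest concentration producing a microscopically detectable change in cell morphology. Two experiments were run.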

[18] = system: Coxsackievirus B4; experiment: Antiviral activity against Coxsackievirus B4 infected in African green monkey Vero cells assessed as reduction of virus-induced cytopathogenicity; assay type: functional, organism-based; conditions: Enterovirus B
In short: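 Confluent Vero (Coxsackie B4) or HeLa (vesicular stomatitis virus) monolayers in 96-well plates were inoculated with 100 CCID50 virus or 20 PFU and incubated with varying compound concentrations. Cytopathicity was scored once complete in untreated infected controls. […] Two separate experiments were run.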

[19] = system: Punta Toro virus; experiment: Antiviral activity against Punta Toro virus infected in African green monkey Vero cells assessed as reduction of virus-induced cytopathogenicity; assay type: functional, organism-based
In short: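 Confluent Vero monolayers were infected with 100 CCID50 of virus and then incubated with a range of compound concentrations. Viral cytopathicity was scored once it was complete in untreated infected control cultures. […] Two independent experiments were run.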

Structure (SMILES)	IC50 [1]	IC50 [2]	EC50 [3]	EC50 [4]	EC50 [5]	CC50 [6]	IC50 [7]	CC50 [8]	EC50 [9]	IC50 [10]	EC50 [11]	EC50 [12]	EC50 [13]	MCC [14]	IC50 [15]	Ratio IC50 [16]	MCC [17]	EC50 [18]	EC50 [19]
CCOP(=O)(OCC)C1CC(c2ccc3ccccc3c2)ON1C (stereo unspecified)	50 µM																		
CCOP(=O)(OCC)C1CC(c2cccc3ccccc23)ON1C (stereo unspecified)		90 µM																	
CCOP(=O)(OCC)[C@@H]1C[C@H](C(=O)Nc2cc3c4c(cccc4c2)C(=O)N(CCN(C)C)C3=O)ON1C (racemic)			20 µM	50 µM	≥ 11 µM	> 100 µM	6 µM	62.2 µM	37 µM	3.3 µM	50 µM	50 µM	37 µM	≥ 100 µM	2.9 µM				
CCOP(=O)(OCC)[C@@H]1C[C@@H](C(=O)Nc2cc3c4c(cccc4c2)C(=O)N(CCN(C)C)C3=O)ON1C (racemic)			26 µM	45 µM	14 µM	75.2 µM	3.4 µM	95.2 µM	8.9 µM	1.8 µM	45 µM		8.9 µM	≥ 100 µM	1.5 µM	5			
CCOP(=O)(OCC)[C@@H]1C[C@H](C(=O)Nc2cc3c4c(cccc4c2)C(=O)N(CCN2CCCC2)C3=O)ON1C (racemic)			> 20 µM	> 100 µM	> 20 µM	> 100 µM	12 µM	89.1 µM	45 µM	3 µM	> 100 µM	58 µM	45 µM	≥ 100 µM	4.4 µM				
CCOP(=O)(OCC)[C@@H]1C[C@@H](C(=O)Nc2cc3c4c(cccc4c2)C(=O)N(CCN2CCCC2)C3=O)ON1C (relative stereo)			> 20 µM	45 µM	> 20 µM	87.3 µM	3.9 µM	> 100 µM	10.9 µM	1.1 µM	45 µM		8.9 µM	≥ 100 µM	1.7 µM	5			
O=c1[nH]c(=O)n([C@H]2C[C@H](O)[C@@H](CO)O2)cc1/C=C/Br [BRIVUDINE]			1 µM	2 µM	0.029 µM									> 250 µM					
NC(=O)c1ncn([C@@H]2O[C@H](CO)[C@@H](O)[C@H]2O)n1 [RIBAVIRIN]																	> 250 µM	> 250 µM	112 µM
